Measured values reported in ChEMBL document CHEMBL1134271 (J Med Chem, 2001).
Each block holds one compound with its values, some of them ahead of it.

Tests used:
[1] = biological target: T1, Endothelin-1 receptor (Rattus norvegicus, UniProt P26684); assay: Binding affinity against endothelin A receptor in MMQ cells in rat; type: cell-based
T1 sequence (P26684 whole entry): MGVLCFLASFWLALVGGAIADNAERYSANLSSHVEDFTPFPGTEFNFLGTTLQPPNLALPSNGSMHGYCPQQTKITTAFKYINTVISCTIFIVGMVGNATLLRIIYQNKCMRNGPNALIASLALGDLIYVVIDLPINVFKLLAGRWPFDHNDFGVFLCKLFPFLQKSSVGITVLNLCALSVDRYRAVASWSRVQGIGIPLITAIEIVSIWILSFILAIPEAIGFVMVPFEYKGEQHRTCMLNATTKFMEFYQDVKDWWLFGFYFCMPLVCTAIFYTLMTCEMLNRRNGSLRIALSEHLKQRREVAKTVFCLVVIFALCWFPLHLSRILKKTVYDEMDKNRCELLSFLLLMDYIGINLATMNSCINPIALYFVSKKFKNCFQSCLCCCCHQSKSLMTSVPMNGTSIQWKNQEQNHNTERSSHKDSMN

[2] = biological target: T2, Endothelin receptor type B (Homo sapiens, UniProt P24530); assay: Binding affinity against human endothelin B receptor in CHO cells; type: cell-based
T2 sequence (P24530 whole entry): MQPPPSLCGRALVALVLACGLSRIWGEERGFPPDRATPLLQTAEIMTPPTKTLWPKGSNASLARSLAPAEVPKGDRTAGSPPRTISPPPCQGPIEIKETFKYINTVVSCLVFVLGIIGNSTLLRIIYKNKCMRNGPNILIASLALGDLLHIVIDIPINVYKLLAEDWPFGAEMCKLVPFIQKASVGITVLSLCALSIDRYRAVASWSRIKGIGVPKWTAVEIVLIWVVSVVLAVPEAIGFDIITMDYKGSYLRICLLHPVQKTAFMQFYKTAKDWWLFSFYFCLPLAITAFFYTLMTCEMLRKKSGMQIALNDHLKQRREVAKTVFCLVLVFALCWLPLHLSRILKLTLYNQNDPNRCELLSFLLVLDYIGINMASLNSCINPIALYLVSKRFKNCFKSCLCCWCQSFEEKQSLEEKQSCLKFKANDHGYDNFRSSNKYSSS
How it was run: (§1)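 Human ET-A and ET-B receptors expressed in CHO cells, run as a second binding assay alongside the rat/porcine screen. IC50 was derived from radioligand displacement: [125I]ET-1 for ET-A and [125I]ET-3 for ET-B.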

[3] = Compound was evaluated for pharmacokinetic data, Cmax; type: ADME, organism-based; conditions: in vivo
How it was run: (§2)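 Rats (n = 3) were given 10 mg/kg by oral gavage. Plasma drug concentration was followed over time and compared with the intravenous time course. Oral half-life, Cmax, AUC and oral bioavailability were derived from these profiles.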

[4] = Compound was evaluated for half life period when administered orally; type: ADME, organism-based; conditions: in vivo, po; how it was run: as §2
[5] = (§3) Compound was evaluated for bioavailability; type: ADME, organism-based; conditions: eutheria, in vivo; how it was run: as §2
[6] = Compound was evaluated for pharmacokinetic data, area under curve (AUC); type: ADME; how it was run: as §2
[7] = Compound was evaluated for half life period when administered intravenously; type: ADME, organism-based; conditions: in vivo, iv
How it was run: (§4)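 Rats were dosed by intravenous injection at 5 mg/kg. Plasma drug levels were followed over time, and half-life was derived from the iv time course.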

[8] = biological target: T3, Endothelin-1 receptor (Homo sapiens, UniProt P25101); assay: Binding affinity against human Endothelin A receptor; how it was run: as §1
T3 sequence (P25101 whole entry): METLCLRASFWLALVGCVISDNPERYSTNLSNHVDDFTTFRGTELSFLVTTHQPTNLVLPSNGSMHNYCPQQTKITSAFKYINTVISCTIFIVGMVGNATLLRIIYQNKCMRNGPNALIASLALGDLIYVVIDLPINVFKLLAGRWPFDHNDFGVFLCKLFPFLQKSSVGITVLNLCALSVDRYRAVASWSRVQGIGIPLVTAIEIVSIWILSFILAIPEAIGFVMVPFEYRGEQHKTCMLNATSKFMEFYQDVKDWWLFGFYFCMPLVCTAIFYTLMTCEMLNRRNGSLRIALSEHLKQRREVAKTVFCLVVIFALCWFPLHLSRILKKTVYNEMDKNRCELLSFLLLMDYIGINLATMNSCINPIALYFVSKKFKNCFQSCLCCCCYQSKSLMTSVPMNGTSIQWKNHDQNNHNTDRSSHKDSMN

[9] = Compound was evaluated for half-life period when administered intravenously; type: ADME, organism-based; conditions: in vivo, iv; how it was run: as §4
[10] = as §3; type: ADME, organism-based; conditions: eutheria, in vivo; remark: listed apart in the source
How it was run: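 Rats received the drug by intravenous injection (5 mg/kg) and by oral gavage (10 mg/kg), three rats per route. Plasma drug levels were followed over time. Oral bioavailability (F) was derived by comparing plasma exposure after oral dosing with that after iv dosing.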

IC50 [1]: 0.48 nM
Structure (SMILES): CCCCN(CCCC)C(=O)CN1C[C@H](c2ccc3occc3c2)[C@@H](C(=O)O)[C@@H]1c1ccc(OC)cc1

IC50 [1]: 0.85 nM
Structure (SMILES): CCCCN(CCCC)C(=O)CN1C[C@H](c2ccc3c(c2)OCCO3)[C@@H](C(=O)O)[C@@H]1c1ccc(OC)cc1

IC50 [2]: 950 nM
Structure (SMILES): CCCCN(CCCC)C(=O)CN1C[C@H](c2ccc3c(c2)OCCO3)[C@@H](C(=O)O)[C@@H]1c1ccc(CC)c(F)c1

IC50 [1]: 0.92 nM
Structure (SMILES): CCCCN(CCCC)C(=O)CN1C[C@H](c2ccc3c(c2)CCO3)[C@@H](C(=O)O)[C@@H]1c1ccc(CC)cc1

IC50 [1]: 0.12 nM
Structure (SMILES): CCCCN(CCCC)C(=O)CN1C[C@H](c2ccc3c(c2)OCO3)[C@@H](C(=O)O)[C@@H]1c1ccc(C)cc1

IC50 [2]: 3050 nM
Structure (SMILES): CCCCN(CCCC)C(=O)CN1C[C@H](c2ccc3c(c2)CCO3)[C@@H](C(=O)O)[C@@H]1c1ccc(CC)c(F)c1

IC50 [1]: 0.07 nM
Structure (SMILES): CCCCN(CCCC)C(=O)CN1C[C@H](c2ccc3c(c2)OCO3)[C@@H](C(=O)O)[C@@H]1c1ccc(OC)c(F)c1

IC50 [1]: 0.17 nM
Structure (SMILES): CCCCN(CCCC)C(=O)CN1C[C@H](c2ccc3c(c2)OCO3)[C@@H](C(=O)O)[C@@H]1c1ccc(CC)cc1

Ki [8]: 0.039 nM
IC50 [2]: 6200 nM
Cmax [3]: 1840 ng/mL
T1/2 [4]: 4.7 h
bioavailability [5]: 71.7%
half-life [9]: 2.1 h
AUC [6]: 12500 ng·h/mL
Structure (SMILES): CCCCN(CCCC)C(=O)CN1C[C@H](c2ccc3c(c2)CCO3)[C@@H](C(=O)O)[C@@H]1c1ccc(C)c(F)c1 (stereo in doubt; 8a)

bioavailability [10]: 47.7%
AUC [6]: 3270 ng·h/mL
Structure (SMILES): CCCCN(CCCC)C(=O)CN1C[C@H](c2cc(OC)c3c(c2)OCO3)[C@@H](C(=O)O)[C@@H]1CC(C)(C)CCC [ABT-546]

The remaining lines, values behind:

Structure (SMILES): CCCCN(CCCC)C(=O)CN1C[C@H](c2ccc3c(c2)OCO3)[C@@H](C(=O)O)[C@@H]1c1ccc(CCC)cc1
IC50 [1]: 1.06 nM

Structure (SMILES): CCCCN(CCCC)C(=O)CN1C[C@H](c2ccc3c(c2)CCO3)[C@@H](C(=O)O)[C@@H]1c1ccc(C)cc1
IC50 [1]: 0.78 nM

Structure (SMILES): CCCCN(CCCC)C(=O)CN1C[C@H](c2ccc3c(c2)OCCO3)[C@@H](C(=O)O)[C@@H]1c1ccc(CC)cc1
IC50 [1]: 5.2 nM

Structure (SMILES): CCCCN(CCCC)C(=O)CN1C[C@H](c2ccc3c(c2)OCO3)[C@@H](C(=O)O)[C@@H]1c1ccc(OC)c(OC)c1
IC50 [1]: 0.11 nM

Structure (SMILES): CCCCN(CCCC)C(=O)CN1C[C@H](c2ccc3c(c2)OCC3)[C@@H](C(=O)O)[C@@H]1c1ccc(OC)cc1
IC50 [1]: 1.2 nM

Structure (SMILES): CCCCN(CCCC)C(=O)CN1C[C@H](c2ccc3c(c2)OCO3)[C@@H](C(=O)O)[C@@H]1c1ccc(C(F)(F)F)cc1
IC50 [1]: 3.28 nM

Structure (SMILES): CCCCN(CCCC)C(=O)CN1C[C@H](c2ccc3c(c2)OCO3)[C@@H](C(=O)O)[C@@H]1c1ccc(F)c(F)c1
IC50 [1]: 1.38 nM

Structure (SMILES): CCCCN(CCCC)C(=O)CN1C[C@H](c2ccc3c(c2)OCO3)[C@@H](C(=O)O)[C@@H]1c1ccc(OC)cc1
Cmax ([3]; read-out: Cmax): 3440 ng/mL
half-life [4]: 6.2 h
bioavailability ([5]; read-out: Bioavailability): 60.2%
AUC [6]: 7360 ng·h/mL

Structure (SMILES): CCCCN(CCCC)C(=O)CN1C[C@H](c2ccc3c(c2)CCO3)[C@@H](C(=O)O)[C@@H]1c1ccc(C)c(F)c1 (stereo in doubt; 8)
IC50 [2]: 4400 nM
Cmax ([3]; read-out: Cmax): 930 ng/mL
half-life [4]: 5.8 h
bioavailability ([5]; read-out: Bioavailability): 65.6%
half-life [7]: 4.7 h
AUC [6]: 9400 ng·h/mL
